Assay results pooled from the literature.
Protocols differ between the studies behind these lines.

SMILES | tested on | assay | test system | conditions | measurement | result
O=C1c2ccccc2C(c2ccccc2)C(=O)N1O (stereo not shown) | Human betaherpesvirus 5 | viral replication, inhibitor | – | 10 µM, 7 days | inhibition | 23%
CCCCCCC#Cc1cncc(-c2nnc(SCc3ccc(Cl)cc3)n2C)c1 | Mycobacterium tuberculosis | microbial growth | ERDMAN | – | IC90 | 8.1 µM
CCOC(=O)C1=C(N)N(c2ccc(C(=O)OCC)cc2)C(O)=C(C#N)C12C(=O)Nc1ccccc12 (stereo not shown) | HepG2 | cell growth or viability, MTT | – | 3.125 µM, 24 h | viability | 74.5%
O=c1[nH]c2scc(-c3ccccc3)c2c(=O)n1O | Human betaherpesvirus 5 | viral replication, inhibitor | – | 10 µM, 7 days | inhibition | -3.4%
CCCCCCC#Cc1cncc(-c2nnc(SCc3ccc(Cl)cc3)n2C2CC2)c1 | Mycobacterium tuberculosis | microbial growth | ERDMAN | – | IC90 | 7.5 µM
COc1ccc2c3c1O[C@H]1C(=O)CC[C@@]4(O)[C@@H](C2)N(C)CC[C@]314 | – | thermal pain | rat | intraperitoneal | ED50 | 2.67 mg/kg
O=C(NCc1ccc(Cl)c(Cl)c1)c1nc(Cl)c2cccnc2c1O | Human betaherpesvirus 5 | viral replication, inhibitor | HFF | – | EC50 | 9.7 µM
CCN1CC2(CCN(CCc3cc(F)ccc3F)CC2)O[C@H](C)C1=O | – | thermal pain | rat | intraperitoneal | ED50 | 1.85 mg/kg
Nc1ncnc2c([C@@H]3N[C@H](CO)[C@@H](O)[C@H]3O)c[nH]c12 | human respiratory syncytial virus | viral replication, inhibitor | MA104 | 88.8 µM | inhibition | 94.2%
Cc1c(C(=O)O)sc2[nH]c(=O)n(O)c(=O)c12 | Human betaherpesvirus 5 | viral replication, inhibitor | – | 10 µM, 7 days | inhibition | 11%
O=C(NCc1ccc(F)cc1)c1nc(Cl)c2cccnc2c1O | Human betaherpesvirus 5 | viral replication, inhibitor | HFF | – | EC50 | 8.3 µM
CCCCCCC#Cc1cncc(-c2nnc(Sc3ccc([N+](=O)[O-])cc3[N+](=O)[O-])n2C)c1 | Mycobacterium tuberculosis | microbial growth | ERDMAN | – | IC90 | 1.2 µM
O=c1[nH]c2cc(-c3ccc(Cl)cc3)ccc2c(=O)n1O | Human betaherpesvirus 5 | viral replication, inhibitor | – | 10 µM, 7 days | inhibition | 102%
